Numbering of substitutions follows the chain as printed.
How the values were obtained:
ISRE-luciferase reporter = assay: ISRE luciferase reporter assay in HT-29 cells; type: cell-based; conditions: IFN-γ 50 U/ml alone, 6 h
In short: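 HT-29 cells (5 × 10^5 per well) were co-transfected by lipofection with 1.6 µg pISRE-Luc and 0.4 µg β-gal plasmids. They were then stimulated with 50 U/ml IFN-γ for 6 h or left unstimulated. Luciferase was normalized to β-galactosidase activity; two duplicate experiments (n = 4).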

HT-29 cells = assay: Cell growth assay; type: cell-based; conditions: IFN-γ 100 U/ml alone, 4 days
In short: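 HT-29 cells at 1,000 cells/well, in triplicate, in RPMI1640/10% FBS with IFN-γ (100 U/ml) and/or test compound or vehicle. Compound volume kept ≤0.1% of total. Incubated 4 days at 37 °C/5% CO2. Relative viable cell number was read by CellTiterGlo luminescence. Synergism of the two agents was calculated with the Bliss definition.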

Shp1 = conditions: cited from earlier work
most of other PTPs = conditions: cited from earlier work
[1] = target: T1, His-tagged Shp2 (amino acids 1–525) (Homo sapiens, UniProt Q06124); assay: Surface plasmon resonance; conditions: SPR, 1:1 binding model
T1 sequence (Q06124 1-525): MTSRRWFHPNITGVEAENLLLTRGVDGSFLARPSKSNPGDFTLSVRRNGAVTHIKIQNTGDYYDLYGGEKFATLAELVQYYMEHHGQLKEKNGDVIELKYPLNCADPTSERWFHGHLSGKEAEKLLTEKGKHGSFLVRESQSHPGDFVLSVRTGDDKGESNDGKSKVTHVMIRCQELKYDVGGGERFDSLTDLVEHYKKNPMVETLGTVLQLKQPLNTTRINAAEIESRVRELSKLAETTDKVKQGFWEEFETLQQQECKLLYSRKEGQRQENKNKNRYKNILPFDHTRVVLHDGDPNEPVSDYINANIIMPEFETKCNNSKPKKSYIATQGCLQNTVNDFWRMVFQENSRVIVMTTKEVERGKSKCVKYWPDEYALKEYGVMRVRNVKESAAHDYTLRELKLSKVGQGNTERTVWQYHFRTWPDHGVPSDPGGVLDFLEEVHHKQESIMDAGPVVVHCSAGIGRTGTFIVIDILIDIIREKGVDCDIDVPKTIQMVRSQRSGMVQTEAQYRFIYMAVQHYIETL

[2] = target: T2, non-fusion Shp2 PTP protein (Homo sapiens, UniProt Q06124); assay: Enzyme kinetics analysis of Shp2 PTP inhibition; type: biochemical; conditions: Lineweaver-Burk, AIC comparison
T2 sequence (Q06124 247-517 limits assumed): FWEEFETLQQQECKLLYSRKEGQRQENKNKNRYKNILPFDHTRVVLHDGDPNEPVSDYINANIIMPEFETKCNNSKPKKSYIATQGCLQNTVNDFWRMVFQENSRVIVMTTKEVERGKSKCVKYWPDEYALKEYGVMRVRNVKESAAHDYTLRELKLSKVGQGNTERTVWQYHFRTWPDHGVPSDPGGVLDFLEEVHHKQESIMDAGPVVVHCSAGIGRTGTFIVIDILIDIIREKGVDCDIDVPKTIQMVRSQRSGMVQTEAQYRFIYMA

Shp2 [3] = target: T3, Shp2 (Homo sapiens, UniProt Q06124); assay: Cell-based Shp2 inhibition assays
T3 sequence (Q06124 1-593): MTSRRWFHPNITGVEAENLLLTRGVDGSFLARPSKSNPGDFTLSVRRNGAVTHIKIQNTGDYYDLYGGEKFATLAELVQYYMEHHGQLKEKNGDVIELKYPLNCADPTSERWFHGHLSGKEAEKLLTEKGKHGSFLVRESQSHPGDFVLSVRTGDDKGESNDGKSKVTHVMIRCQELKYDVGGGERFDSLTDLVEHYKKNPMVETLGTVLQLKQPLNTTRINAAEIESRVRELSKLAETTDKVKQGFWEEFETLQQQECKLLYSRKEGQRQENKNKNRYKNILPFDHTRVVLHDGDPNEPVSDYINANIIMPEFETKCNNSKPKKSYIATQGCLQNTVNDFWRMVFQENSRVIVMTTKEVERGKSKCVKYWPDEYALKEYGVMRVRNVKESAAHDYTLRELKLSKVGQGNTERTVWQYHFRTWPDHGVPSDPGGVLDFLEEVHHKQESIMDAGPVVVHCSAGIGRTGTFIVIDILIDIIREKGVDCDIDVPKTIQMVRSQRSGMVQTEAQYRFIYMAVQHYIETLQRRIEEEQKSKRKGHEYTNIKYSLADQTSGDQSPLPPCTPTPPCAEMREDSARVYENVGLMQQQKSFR

TF-1/Shp2^E76K cells [4] = assay: Fluorescence uptake assay; type: in vitro ADME; conditions: 5 h incubation, ex/em 485/535 nm
In short: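 TF-1/Shp2E76K cells (6 × 10^5 in 1 ml RPMI1640/10% FBS) were incubated 5 h at 37 °C/5% CO2 with test compound or DMSO. Fluorescence (485/535 nm) was read in the whole suspension, then in cell-free medium (supernatant plus washes) and in twice-washed pellets. Fraction totals were expressed relative to the 100 µM suspension, set as 100%. Two duplicate experiments (n = 4).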

cells = assay: Confocal laser scanning microscopy of compound uptake; type: in vitro ADME; conditions: 25 µM, 3 h
In short: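 TF-1/Shp2E76K cells grown in glass-bottom dishes were exposed to test compound at 25 µM for 3 h, then Hoechst 33342 (5 µg/ml) was added. Internal confocal sections were imaged with a 63X/1.40NA oil objective (2,520×), using 458 nm argon and 405 nm diode excitation with tunable emission filters. Compound fluorescence was viewed green.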

Shp2 [5] = target: T3, Shp2; assay: EGF-stimulated Shp2 PTP activity in immune complexes from MDA-MB-468 cells; type: cell-based; conditions: 100 µM pre-treatment overnight, EGF 50 ng/ml 10 min
In short: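 Sub-confluent MDA-MB-468 cells were serum-starved 18 h in DMEM/0.1% BSA, pretreated overnight with test compound (20 or 100 µM), then EGF-stimulated (50 ng/ml, 10 min). Lysate (0.2 mg, Hepes pH 7.4 PTP lysis buffer) was immunoprecipitated with anti-Shp2/protein G for 2 h at 4 °C and washed. Complexes were reacted with 50 µM DiFMUP for 20 min at room temperature, and DiFMU fluorescence was read. Pellets were immunoblotted for Shp2. Two experiments, duplicates.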

Shp2^E76K = target: T4, Shp2^E76K (Homo sapiens, UniProt Q06124, E76K); assay: Shp2^E76K PTP activity in immune complexes from TF-1/Shp2^E76K cells; type: cell-based; conditions: GM-CSF-free medium
T4 sequence (Q06124 1-593 E76K): T3 sequence (Q06124 1-593) with E76K
In short: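 TF-1/Shp2E76K cells were treated in GM-CSF-free RPMI1640/10% FBS with test compound at various concentrations. Flag-Shp2E76K was immunoprecipitated with anti-Flag M2/protein G (0.2 mg lysate, 2 h, 4 °C) and washed. Complexes were incubated with 50 µM DiFMUP for 20 min at room temperature, and fluorescence was measured. Part of each immunoprecipitate was blotted for Shp2. Two experiments.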

TF-1/Shp2^E76K cells [6] = assay: Cell growth assay; type: cell-based; conditions: GM-CSF-free medium, 4 days
In short: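 TF-1/Shp2E76K cells were plated at 1,000 cells/well in triplicate in RPMI1640/10% FBS without GM-CSF, with test compound. The compound volume was ≤0.1% of the total. Cells were incubated 4 days at 37 °C/5% CO2, then relative viable cell number was read with CellTiterGlo. Data came from two triplicate experiments.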

## IFN-γ: interferon-γ, cytokine used to stimulate STAT1 signaling in HT-29 cells
ISRE-luciferase reporter
  activation of ISRE luciferase activity: 26%
HT-29 cells
  fraction of inhibition: 0.18

## O=C1C(=NNc2ccc(S(=O)(=O)O)cc2)C(c2ccc([N+](=O)[O-])cc2)=NN1c1ccccc1 [PHPS1, phenylhydrazonopyrazolone sulfonate 1]
Shp1
  selectivity against Shp1: 14 fold
Most of other PTPs
  selectivity against most of other PTPs: > 10

## O=C1Nc2ccc(S(=O)(=O)NCc3ccc(F)cc3)cc2/C1=N/Nc1cccc(C(=O)O)c1 [SPI-112, (Z)-3-(2-(5-(N-(4-fluorobenzyl)sulfamoyl)-2-oxoindolin-3-ylidene)hydrazinyl)benzoic acid]
[1]
  association rate Ka: 22400 M⁻¹ s⁻¹
[2]
  best fitted inhibition model: competitive inhibition model
Shp2 [3]
  activity in cell-based Shp2 inhibition assays: no detectable activity
TF-1/Shp2^E76K cells [4]
  fluorescent signal associated with the cell pellets: only trace amount
cells
  green fluorescence in confocal images of internal sections of cells: did not have green fluorescence
Shp2 [5]
  effect on EGF-stimulated Shp2 PTP activity: did not affect
Shp2^E76K
  Shp2^E76K PTP activity in treated cells: no decrease
TF-1/Shp2^E76K cells [6]
  effect on viable cells: did not affect

## O=C(O)c1cc(O)c(=O)c2c(O)c(O)ccc2c1 [DCA, 7-deshydroxypyrogallin-4-carboxylic acid]
Shp1
  Shp1 inhibition compared with Shp2: same potency
